Laboratory results as given in ChEMBL document CHEMBL3612055, “Design, synthesis and biological evaluation of 1,3-diphenyl-1H-pyrazole derivatives containing benzimidazole skeleton as potential anticancer and apoptosis inducing agents” (Eur J Med Chem, 2015).
The source made the active and inactive calls. The calls are words filed in the database; no cut-off is given here.

Legend:
MCF7 [1] = experiment: Induction of apoptosis in human MCF7 cells assessed as nuclear fragmentation at IC50 level incubated for 24 hrs by Hoechst […] staining based fluorescence microscopy; assay type: functional
How it was run: (§1)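 They were fixed in 4% paraformaldehyde and stained with Hoechst […] (5 µg/mL, 30 min, room temperature). Nuclei in random fields were imaged by fluorescence microscopy (ex 350 / em 460 nm). Apoptotic fraction is mean ± SD of three independent experiments; DMSO control.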

MCF7 [2] = experiment: Inhibition of cell migration of human MCF7 cells at IC50 level incubated for 24 to 72 hrs by phase contrast microscopy based wound healing assay; assay type: functional
How it was run: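 Confluent MCF-7 monolayers (5×10^5 cells/well, 24 h) were scratched with a pipette tip and washed with PBS pH 7.4. Medium with IC50 concentrations was then added. Cells entering the wound were photographed by phase contrast at 0, 24, 48 and 72 h, in ≥3 random fields per well.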

MCF7 [3] = experiment: Induction of apoptosis in human MCF7 cells assessed as increase in Bax mRNA expression at IC50 level incubated for 24 hrs by RT-PCR method; assay type: functional, cell-based
How it was run: (§2)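 Total RNA was Trizol-extracted and 1 µg reverse-transcribed with random primers. Real-time PCR ran 95 °C 3 min, then 40 cycles of 95 °C 1 s / 60 °C 20 s. Fold change came from comparative CT, normalised to β-actin. Reactions ran in triplicate, across three experiments.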

MCF7 [4] = experiment: Reduction in cyclin D1 mRNA expression in human MCF7 cells at IC50 level incubated for 24 hrs by RT-PCR method; assay type: functional, cell-based; how it was run: as §2
MCF7 [5] = experiment: Induction of apoptosis in human MCF7 cells assessed as DNA fragmentation at IC50 level incubated for 24 hrs by ethidium bromide staining based agarose gel electrophoresis method; assay type: functional, cell-based
How it was run: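 Pellets were lysed in SDS/EDTA/Tris pH 8.0 buffer with RNase A (37 °C, 90 min), then proteinase K (50 °C, 1 h). DNA was precipitated with ammonium acetate/ethanol. It was run on 1.5% agarose in TBE and stained with ethidium bromide, against control cells.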

MCF7 [6] = experiment: Induction of cell morphology changes in human MCF7 cells assessed as cell shrinkage at IC50 level incubated for 48 hrs by phase contrast microscopy; assay type: functional, cell-based
How it was run: (§3)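 MCF-7 cells were kept in DMEM/10% FBS and used at passages 4-8. […] Detachment, shrinkage and viable cell numbers were scored under phase contrast microscopy against untreated cells.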

MCF7 [7] = experiment: Increase in beta-catenin mRNA expression in human MCF7 cells at IC50 level incubated for 24 hrs by RT-PCR method; assay type: functional; how it was run: as §2
HaCaT = experiment: Cytotoxic activity against human HaCaT cells assessed as reduction in cell growth incubated for 48 hrs by MTT assay; assay type: cell-based
MCF7 [8] = experiment: Inhibition of colony formation in human MCF7 cells assessed as reduction in clonogenic survival at IC50 level incubated for 24 hrs followed medium replacement with fresh medium and further incubation for 14 days; assay type: functional
MCF7 [9] = experiment: Induction of ROS generation in human MCF7 cells at IC50 level incubated for 24 hrs by carboxy-DCFDA staining based fluorescence microscopy; assay type: functional
How it was run: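 Carboxy-DCFDA (10 µM) was added for 30 min at room temperature in the dark. Cells were washed and resuspended at 5×10^4 cells/mL. Fluorescence was read by spectrofluorometry at ex 488 / em 525 nm, with fluorescence microscopy images also taken.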

MCF7 [10] = experiment: Effect on CDK1 cyclin D1 mRNA expression in human MCF7 cells at IC50 level incubated for 24 hrs by RT-PCR method; assay type: functional, cell-based; how it was run: as §2
MCF7 [11] = experiment: Induction of cell morphology changes in human MCF7 cells assessed as cell detachment at IC50 level incubated for 48 hrs by phase contrast microscopy; assay type: functional, cell-based; how it was run: as §3
MCF7 [12] = experiment: Increase in cyclin B1 mRNA expression in human MCF7 cells at IC50 level incubated for 24 hrs by RT-PCR method; assay type: functional; how it was run: as §2
MCF7 [13] = experiment: Increase in E-cadherin mRNA expression in human MCF7 cells at IC50 level incubated for 24 hrs by RT-PCR method; assay type: functional; how it was run: as §2
MCF7 [14] = experiment: Induction of apoptosis in human MCF7 cells assessed as increase in caspase-3 mRNA expression at IC50 level incubated for 24 hrs by RT-PCR method; assay type: functional, cell-based; how it was run: as §2
MCF7 [15] = experiment: Anticancer activity against human MCF7 cells assessed as reduction in cell growth incubated for 48 hrs by MTT assay; assay type: functional, cell-based; settings: MCF7, 48 h
MCF7 [16] = experiment: Induction of cell cycle arrest in human MCF7 cells assessed as reduction in accumulation at G2/M phase at IC50 level incubated for 24 hrs by propidium iodide staining based flow cytometry; assay type: functional
How it was run: (§4)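 Floating and adherent cells were fixed in 70% ethanol at 4 °C and rehydrated. They were stained 15 min with PI/Triton X-100/RNase A. 10000 events were acquired by flow cytometry. G0/G1, S and G2/M percentages were gated in FlowJo.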

MCF7 [17] = experiment: Induction of cell cycle arrest in human MCF7 cells assessed as accumulation at G1 phase at IC50 level incubated for 24 hrs by propidium iodide staining based flow cytometry (reference value: 72.3%); assay type: functional; how it was run: as §4
A549 = experiment: Anticancer activity against human A549 cells assessed as reduction in cell growth incubated for 48 hrs by MTT assay; assay type: functional, cell-based; settings: A549, 48 h
MCF7 [18] = experiment: Reduction in mitochondrial membrane potential in human MCF7 cells at IC50 level incubated for 24 hrs by rhodamine 123 staining based fluorescence microscopy; assay type: functional
How it was run: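 Harvested cells were loaded with rhodamine 123 (5 µg/mL), washed and incubated 30 min at room temperature. They were analysed by flow cytometry and fluorescence microscopy, and fluorescence loss was quantified by spectrofluorometry vs untreated cells.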

MCF7 [19] = experiment: Induction of apoptosis in human MCF7 cells assessed as increase in caspase-7 mRNA expression at IC50 level incubated for 24 hrs by RT-PCR method; assay type: functional, cell-based; how it was run: as §2
HeLa = experiment: Anticancer activity against human HeLa cells assessed as reduction in cell growth incubated for 48 hrs by MTT assay; assay type: functional, cell-based
MCF7 [20] = experiment: Induction of apoptosis in human MCF7 cells assessed as chromatin condensation at IC50 level incubated for 24 hrs by Hoechst […] staining based fluorescence microscopy; assay type: functional; how it was run: as §1
MCF7 [21] = experiment: Induction of apoptosis in human MCF7 cells assessed as reduction in Bcl2 mRNA expression at IC50 level incubated for 24 hrs by RT-PCR method; assay type: functional, cell-based; how it was run: as §2
MCF7 [22] = experiment: Anticancer activity against human MCF7 cells assessed as reduction in cell viability at IC50 level incubated for 48 hrs; assay type: functional, cell-based; how it was run: as §3
MCF7 [23] = experiment: Induction of cell cycle arrest in human MCF7 cells assessed as reduction in accumulation at S phase at IC50 level incubated for 24 hrs by propidium iodide staining based flow cytometry; assay type: functional; how it was run: as §4

Structure (SMILES)	inhibition (MCF7 [2])	Activity (MCF7 [3])	inhibition (MCF7 [4])	Activity (MCF7 [5])	Activity (MCF7 [6])	fold change (FC) (MCF7 [7])	IC50 (HaCaT) [µM]	inhibition (INH) (MCF7 [8]) [%]	fold change (FC) (MCF7 [9])	Activity (MCF7 [10])	Activity (MCF7 [11])	fold change (FC) (MCF7 [12])	fold change (FC) (MCF7 [13])	Activity (MCF7 [14])	IC50 (MCF7 [15]) [µM]	Activity (MCF7 [16])	Activity (MCF7 [17]) [%]	IC50 (A549) [µM]	inhibition (INH) (MCF7 [18]) [%]	Activity (MCF7 [19])	other results
Fc1ccc(-c2nn(-c3ccccc3)cc2-c2nc3cc(F)ccc3[nH]2)cc1	Active	Active	Active	Active	Active	1.4	> 50	50	2	inactive	Active	1.1	1.6	Active	0.95	Active	84.7	1.13	44	Active	Activity (MCF7 [1]): 26%; IC50 (HeLa): 1.57 µM; Activity (MCF7 [20]): 26%; Activity (MCF7 [21]): Active; Activity (MCF7 [22]): Active; Activity (MCF7 [23]): Active
Brc1ccc2[nH]c(-c3cn(-c4ccccc4)nc3-c3ccccc3)nc2c1	Active	Active	Active	Active	Active	1.4	> 50	50	2	inactive	Active	1.1	2.2	Active	0.83	Active	85.2	1.81	62	Active	IC50 (HeLa): 1.76 µM; Activity (MCF7 [21]): Active; Activity (MCF7 [22]): Active; Activity (MCF7 [23]): Active
Clc1ccc(-c2nn(-c3ccccc3)cc2-c2nc3cc(Cl)ccc3[nH]2)cc1	Active	Active	Active	Active	Active	1.4	> 50	50	2	inactive	Active	1.1	1.6	Active	1.17	Active	81.3	1.34	44	Active	Activity (MCF7 [1]): 32%; IC50 (HeLa): 1.63 µM; Activity (MCF7 [20]): 32%; Activity (MCF7 [21]): Active; Activity (MCF7 [22]): Active; Activity (MCF7 [23]): Active
